# Assay results: article PMC2692502 (Journal of Antimicrobial Chemotherapy, 2009)
# What was measured:
# [1] = Study 1: safety and tolerability; assay type: in vivo, human; settings: Study 1, 6 mg/kg
# How it was run: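 Healthy adult volunteers in a randomized, open-label, single-dose, two-period crossover. Each received test compound 6 mg/kg as a 30 min iv infusion and as a 2 min peripheral iv injection by syringe driver, in random order, with a 5-day washout. The investigator graded AEs for relatedness (not, unlikely, possibly, probably related) and severity (mild/moderate/severe). Tabulated AEs were possibly or probably related. Follow-up was 1–11 days post-dose.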
# [2] = Study 2: single- and multiple-dose pharmacokinetics of the 2 min iv injection; assay type: in vivo, human; settings: for Ratio of 6 mg/kg:4 mg/kg daptomycin (95% CI), AUC0–tau (dose-normalized) / Ratio of 6 mg/kg:4 mg/kg daptomycin (95% CI), Ae0–tau (dose-normalized), cumulative amount of unchanged daptomycin excreted in urine / Ratio of 6 mg/kg:4 mg/kg daptomycin (95% CI), CL / Ratio of 6 mg/kg:4 mg/kg daptomycin (95% CI), Cmax (dose-normalized): 6 mg/kg n = 12, 4 mg/kg n = 8, 2 min iv injection; for clearance: CL; for Tmax: median (range); for Vd: V; for dose excreted: urine
# How it was run: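 Healthy adults were randomized single-blind to 6 or 4 mg/kg test compound or placebo as a 2 min peripheral iv injection by syringe driver, once daily for 7 days. Heparinized blood was drawn on days 1 and 7, from predose to 24 h after injection start, plus 36 and 48 h on day 7. Total plasma drug was measured by HPLC (LLOQ 3 mg/L). Non-compartmental analysis gave AUC by the trapezoidal rule and CL, reported as arithmetic means.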
# [3] = Study 2, day 1, geometric mean ratio
# [4] = Study 2, day 7, 6 mg/kg 2 min iv injection once daily, plasma, arithmetic mean (SD), n = 12, SD
# [5] = Study 2, day 7, geometric mean ratio
# [6] = both, human, plasma, iv, 4 mg/kg, Study 2, day 1, 4 mg/kg 2 min iv injection, plasma, arithmetic mean (SD), n = 8, SD
# [7] = both, human, plasma, iv, 4 mg/kg, Study 2, day 7, 4 mg/kg 2 min iv injection once daily, plasma, arithmetic mean (SD), n = 8, SD
# [8] = both, human, plasma, iv, 4 mg/kg, SD
structure (smiles),measurement,setting,value
CCCCCCCCCC(=O)N[C@@H](Cc1c[nH]c2ccccc12)C(=O)N[C@H](CC(N)=O)C(=O)N[C@@H](CC(=O)O)C(=O)N[C@@H]1C(=O)NCC(=O)N[C@@H](CCCN)C(=O)N[C@@H](CC(=O)O)C(=O)N[C@H](C)C(=O)N[C@@H](CC(=O)O)C(=O)NCC(=O)N[C@H](CO)C(=O)N[C@@H]([C@H](C)CC(=O)O)C(=O)N[C@@H](CC(=O)c2ccccc2N)C(=O)O[C@@H]1C [daptomycin],Subjects with related adverse event: nausea,"[1]; 2 min iv injection, n = 16",1 (6) n (%)
same,Subjects with related adverse event: urinary tract infection,"[1]; 2 min iv injection, n = 16",1 (6) n (%)
same,local tolerability reaction: mild tenderness,[1]; 30 min iv infusion group,two subjects
same,local tolerability reaction: pain,[1]; 30 min iv infusion group,one subject
same,Subjects with at least one adverse event possibly or probably related to study drug: Any adverse event,"[1]; 30 min iv infusion, n = 15",2 (13) n (%)
same,Subjects with related adverse event: Gastrointestinal disorders,"[1]; 30 min iv infusion, n = 15",0 n (%)
same,Subjects with related adverse event: Infections and infestations,"[1]; 30 min iv infusion, n = 15",2 (13) n (%)
same,Subjects with related adverse event: Nervous system disorders,"[1]; 30 min iv infusion, n = 15",0 n (%)
same,Subjects with related adverse event: fatigue,"[1]; 30 min iv infusion, n = 15",0 n (%)
same,Subjects with related adverse event: headache,"[1]; 30 min iv infusion, n = 15",0 n (%)
same,Subjects with related adverse event: nausea,"[1]; 30 min iv infusion, n = 15",0 n (%)
same,Subjects with related adverse event: urinary tract infection,"[1]; 30 min iv infusion, n = 15",2 (13) n (%)
same,serious or severe AEs or deaths,[1]; both regimens,no serious or severe AEs or deaths were reported
same,tolerability,[1]; both regimens,well tolerated
same,total AEs reported,"[1]; both regimens, 16 subjects",21
same,AEs of mild severity,"[1]; both regimens, of 21 AEs",Nineteen
same,steady-state concentrations achieved by,"[2]; Study 2, both treatment groups (6 mg/kg and 4 mg/kg), 2 min iv injection once daily, data not shown",third daily dose
same,AUC0–∞,"[2]; Study 2, day 1, 6 mg/kg 2 min iv injection, healthy adult volunteers, plasma, HPLC, non-compartmental, arithmetic mean (SD), n = 12, SD",690.37 (68.83) mg·h/L
same,CL,"[2]; Study 2, day 1, 6 mg/kg 2 min iv injection, plasma, arithmetic mean (SD), n = 12, SD",0.0088 (0.0009) L/h/kg
same,"Ratio of 6 mg/kg:4 mg/kg daptomycin (95% CI), AUC0–tau (dose-normalized)",[2]; [3],1.02 (0.87–1.2)
same,"Ratio of 6 mg/kg:4 mg/kg daptomycin (95% CI), Ae0–tau (dose-normalized), cumulative amount of unchanged daptomycin excreted in urine",[2]; [3],0.95 (0.72–1.25)
same,"Ratio of 6 mg/kg:4 mg/kg daptomycin (95% CI), CL",[2]; [3],1.00 (0.85–1.18)
same,"Ratio of 6 mg/kg:4 mg/kg daptomycin (95% CI), Cmax (dose-normalized)",[2]; [3],1.14 (0.97–1.3)
same,V,[2]; [4],0.107 (0.011) L/kg
same,t1/2,[2]; [4],8.65 (0.63) h
same,"Ratio of 6 mg/kg:4 mg/kg daptomycin (95% CI), AUC0–tau (dose-normalized)",[2]; [5],0.99 (0.87–1.12)
same,"Ratio of 6 mg/kg:4 mg/kg daptomycin (95% CI), Ae0–tau (dose-normalized), cumulative amount of unchanged daptomycin excreted in urine",[2]; [5],0.88 (0.69–1.11)
same,"Ratio of 6 mg/kg:4 mg/kg daptomycin (95% CI), CL",[2]; [5],1.01 (0.9–1.15)
same,"Ratio of 6 mg/kg:4 mg/kg daptomycin (95% CI), Cmax (dose-normalized)",[2]; [5],0.97 (0.82–1.16)
same,clearance,[2]; [6],0.15 mL/min/kg
same,clearance,[2]; [7],0.143 mL/min/kg
same,Cmax,"[2]; both, human, plasma, iv, 4 mg/kg, Study 2, day 1, 4 mg/kg 2 min iv injection, plasma, HPLC, arithmetic mean (SD), n = 8, SD",56.8 µg/mL
same,Cmax,"[2]; both, human, plasma, iv, 4 mg/kg, Study 2, day 7, 4 mg/kg 2 min iv injection once daily, plasma, HPLC, arithmetic mean (SD), n = 8, SD",62.8 µg/mL
same,Tmax,"[2]; both, human, plasma, iv, 4 mg/kg, Study 2, day 1, 4 mg/kg 2 min iv injection, plasma, n = 8",8.4 min
same,Tmax,"[2]; both, human, plasma, iv, 4 mg/kg, Study 2, day 7, 4 mg/kg 2 min iv injection once daily, plasma, n = 8",15 min
same,Vd,[2]; [6],0.116 L/kg
same,Vd,[2]; [7],0.109 L/kg
same,half-life,"[2]; both, human, plasma, iv, 4 mg/kg, t1/2, Study 2, day 1, 4 mg/kg 2 min iv injection, plasma, arithmetic mean (SD), n = 8, SD",545 min
same,half-life,"[2]; both, human, plasma, iv, 4 mg/kg, t1/2, Study 2, day 7, 4 mg/kg 2 min iv injection once daily, plasma, arithmetic mean (SD), n = 8, SD",536 min
same,AUC(0-inf),[2]; [8],468 µg·h/mL
same,AUC(0-t),[2]; [8],475 µg·h/mL
same,clearance,"[2]; both, human, plasma, iv, 6 mg/kg, Study 2, day 7, 6 mg/kg 2 min iv injection once daily, plasma, arithmetic mean (SD), n = 12, SD",0.145 mL/min/kg
same,Cmax,"[2]; both, human, plasma, iv, 6 mg/kg, Study 2, day 1, 6 mg/kg 2 min iv injection, plasma, HPLC, arithmetic mean (SD), n = 12, SD",97.5 µg/mL
same,Cmax,"[2]; both, human, plasma, iv, 6 mg/kg, Study 2, day 7, 6 mg/kg 2 min iv injection once daily, plasma, HPLC, arithmetic mean (SD), n = 12, SD",91.8 µg/mL
same,Tmax,"[2]; both, human, plasma, iv, 6 mg/kg, Study 2, day 1, 6 mg/kg 2 min iv injection, plasma, n = 12",1.8 min
same,Tmax,"[2]; both, human, plasma, iv, 6 mg/kg, Study 2, day 7, 6 mg/kg 2 min iv injection once daily, plasma, n = 12",15 min
same,Vd,"[2]; both, human, plasma, iv, 6 mg/kg, Study 2, day 1, 6 mg/kg 2 min iv injection, plasma, arithmetic mean (SD), n = 12, SD",0.106 L/kg
same,half-life,"[2]; both, human, plasma, iv, 6 mg/kg, t1/2, Study 2, day 1, 6 mg/kg 2 min iv injection, plasma, arithmetic mean (SD), n = 12, SD",506 min
same,AUC(0-t),"[2]; both, human, plasma, iv, 6 mg/kg, SD",701 µg·h/mL
same,dose excreted,"[2]; both, human, iv, 4 mg/kg, SD",54.3%
same,dose excreted,"[2]; both, human, iv, 6 mg/kg, SD",56.7%
